The source of these data is ChEMBL document CHEMBL4706541, “Design and synthesis of 1H-indazole-3-carboxamide derivatives as potent and selective PAK1 inhibitors with anti-tumour migration and invasion activities” (Eur J Med Chem, 2020).

Molecules are shown by their SMILES.

In experiment [1] the target is T1, Serine/threonine-protein kinase PAK 1 (Homo sapiens, UniProt Q13153). Kind of experiment: Inhibition of full length recombinant human N-terminal GST/His6-tagged PAK1 expressed in sf9 insect cells using tetra LRRWSLG as substrate preincubated for 20 min followed by [gamma33P]ATP addition and measured after 120 mins by Hotspot assay.
For experiment [2], the system named is HCT-116. Kind of experiment: Antiproliferative activity against human HCT-116 cells assessed as growth inhibition at 1 uM after 72 hrs by Cell Titer-Glo assay relative to control. Conditions: read-out: GI. Format: functional. In short, it runs like this:
(§1)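 Cells kept at 37 °C in 5% CO2 and plated at 4000 per well. Treated with compound for 72 h. Viability read by CellTiter-Glo luminescence. Each compound run in duplicate, data as means ± SD.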

For experiment [3], the system named is MDA-MB-231. Kind of experiment: Antiproliferative activity against human MDA-MB-231 cells assessed as growth inhibition at 1 uM after 72 hrs by Cell Titer-Glo assay relative to control. In kind it is functional. Conditions: read-out: GI. In outline: as §1
Background: In ATP-based viability assays light output follows the ATP content of the culture.

In experiment [4] the target is Serine/threonine-protein kinase PAK 4 (Homo sapiens, UniProt O96013). Kind of experiment: Inhibition of full length recombinant human N-terminal GST/His6-tagged PAK4 expressed in baculovirus infected sf9 insect cells using tetra LRRWSLG as substrate preincubated for 20 min followed by [gamma33P]ATP addition and measured after 120 mins by Hotspot assay.
Experiment [5] is filed under the species Homo sapiens. In words: Selectivity index ratio of IC50 for inhibition of human PAK4 to IC50 for human PAK1. In short, it runs like this:
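Compound tested from 10 µM in 3-fold serial dilutions in the HotSpot radiometric assay, with 20 min preincubation, 10 µM ATP/33P-ATP and 120 min at 25 °C. Filter-binding gives IC50. Selectivity is expressed as the PAK4 IC50 divided by the PAK1 IC50.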

Experiment [6] addresses Voltage-gated inwardly rectifying potassium channel KCNH2 (Homo sapiens, UniProt Q12809). In words: Inhibition of human ERG.
For experiment [7], the target named is T1, Serine/threonine-protein kinase PAK 1. Kind of experiment: Inhibition of PAK1 (unknown origin).

T1 sequence (Q13153 whole entry): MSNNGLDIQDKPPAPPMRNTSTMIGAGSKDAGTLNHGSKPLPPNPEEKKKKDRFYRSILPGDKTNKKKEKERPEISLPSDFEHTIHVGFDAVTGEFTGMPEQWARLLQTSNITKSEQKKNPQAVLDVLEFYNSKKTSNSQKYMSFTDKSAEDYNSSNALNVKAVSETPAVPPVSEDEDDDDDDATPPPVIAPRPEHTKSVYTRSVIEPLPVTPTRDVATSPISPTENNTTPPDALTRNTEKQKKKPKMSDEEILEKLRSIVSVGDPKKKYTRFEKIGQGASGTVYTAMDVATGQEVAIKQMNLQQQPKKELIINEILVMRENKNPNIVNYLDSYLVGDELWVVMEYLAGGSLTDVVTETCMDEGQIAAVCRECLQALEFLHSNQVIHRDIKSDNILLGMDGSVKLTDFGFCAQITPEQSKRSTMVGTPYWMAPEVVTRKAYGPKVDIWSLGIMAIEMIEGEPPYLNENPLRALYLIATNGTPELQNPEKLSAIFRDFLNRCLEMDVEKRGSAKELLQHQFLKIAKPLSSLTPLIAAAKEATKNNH
Chain of Voltage-gated inwardly rectifying potassium channel KCNH2 (Q12809 whole entry): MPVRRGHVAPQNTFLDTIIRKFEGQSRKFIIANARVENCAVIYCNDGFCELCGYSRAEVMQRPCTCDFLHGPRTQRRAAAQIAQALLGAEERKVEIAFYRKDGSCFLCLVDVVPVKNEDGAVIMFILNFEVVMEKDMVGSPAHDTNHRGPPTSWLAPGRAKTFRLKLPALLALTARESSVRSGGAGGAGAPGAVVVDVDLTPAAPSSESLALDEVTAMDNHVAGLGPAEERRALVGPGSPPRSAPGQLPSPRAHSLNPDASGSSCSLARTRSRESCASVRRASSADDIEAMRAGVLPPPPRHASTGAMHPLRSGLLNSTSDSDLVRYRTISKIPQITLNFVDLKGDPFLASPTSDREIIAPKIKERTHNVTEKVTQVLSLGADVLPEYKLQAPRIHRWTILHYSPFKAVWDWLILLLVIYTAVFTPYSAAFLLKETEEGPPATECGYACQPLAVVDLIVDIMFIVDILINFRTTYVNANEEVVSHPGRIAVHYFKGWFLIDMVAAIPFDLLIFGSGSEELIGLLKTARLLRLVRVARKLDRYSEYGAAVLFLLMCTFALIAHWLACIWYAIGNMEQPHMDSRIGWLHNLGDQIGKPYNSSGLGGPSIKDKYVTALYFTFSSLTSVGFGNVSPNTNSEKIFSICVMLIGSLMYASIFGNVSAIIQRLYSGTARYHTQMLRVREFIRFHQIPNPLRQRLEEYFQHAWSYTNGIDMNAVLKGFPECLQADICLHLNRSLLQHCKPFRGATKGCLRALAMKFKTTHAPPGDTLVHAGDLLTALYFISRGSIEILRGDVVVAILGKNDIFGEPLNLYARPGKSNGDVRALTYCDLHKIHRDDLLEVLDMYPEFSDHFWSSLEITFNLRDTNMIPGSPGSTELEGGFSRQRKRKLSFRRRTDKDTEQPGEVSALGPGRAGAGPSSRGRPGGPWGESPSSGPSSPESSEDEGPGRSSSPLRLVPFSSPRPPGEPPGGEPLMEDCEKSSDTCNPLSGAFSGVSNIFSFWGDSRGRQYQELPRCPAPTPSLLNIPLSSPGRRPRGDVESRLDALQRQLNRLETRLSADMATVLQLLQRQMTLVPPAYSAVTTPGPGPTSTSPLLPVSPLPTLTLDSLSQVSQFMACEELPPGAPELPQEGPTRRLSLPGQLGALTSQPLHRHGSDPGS
Chain of Serine/threonine-protein kinase PAK 4 (O96013 whole entry): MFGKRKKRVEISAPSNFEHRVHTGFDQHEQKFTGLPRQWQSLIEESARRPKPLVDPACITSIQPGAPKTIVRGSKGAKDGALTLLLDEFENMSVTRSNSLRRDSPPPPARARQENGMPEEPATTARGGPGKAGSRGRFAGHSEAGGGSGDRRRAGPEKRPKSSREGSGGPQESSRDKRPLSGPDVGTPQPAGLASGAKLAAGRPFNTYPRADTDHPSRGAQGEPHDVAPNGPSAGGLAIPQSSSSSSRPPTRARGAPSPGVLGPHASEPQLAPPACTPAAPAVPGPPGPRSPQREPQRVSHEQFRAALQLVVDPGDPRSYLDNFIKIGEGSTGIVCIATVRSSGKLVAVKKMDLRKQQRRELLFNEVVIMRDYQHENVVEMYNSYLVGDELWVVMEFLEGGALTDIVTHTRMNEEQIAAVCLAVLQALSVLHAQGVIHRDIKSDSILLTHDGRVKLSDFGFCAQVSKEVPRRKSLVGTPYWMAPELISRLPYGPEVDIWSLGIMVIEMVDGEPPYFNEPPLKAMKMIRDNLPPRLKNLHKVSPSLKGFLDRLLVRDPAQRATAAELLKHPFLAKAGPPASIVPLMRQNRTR

As to `Cc1cccn(-c2ccc(-c3ccc4c(C(=O)NCc5ccccc5)n[nH]c4c3)c(Cl)c2)c1=O`, the 50% inhibitory concentration (IC50) in experiment [1] was 92 nM. Also, the inhibition of growth at 1 µM in experiment [2] worked out at 13.2%; in experiment [3], 9.66%.
Taken in the same sequence, the figures for `Cc1cccn(-c2ccc(-c3ccc4c(C(=O)NCC5CCN(C)CC5)n[nH]c4c3)c(Cl)c2)c1=O` were 22 nM, 20.1% and 18.4%.
On to `Cc1cccn(-c2ccc(-c3ccc4c(C(=O)N5CCOCC5)n[nH]c4c3)c(Cl)c2)c1=O`, for which, in experiment [1], the concentration for half-maximal inhibition (IC50) is over 10000 nM.
`Cc1cccn(-c2ccc(-c3ccc4c(C(=O)Nc5ccncc5)n[nH]c4c3)c(Cl)c2)c1=O`: in experiment [1], the IC50 was 16 nM. For the same compound, the results for the inhibition of growth at 1 µM in experiment [2] and in experiment [3] were 4.41% and 6.59%, respectively.
Consider `CNC(=O)c1n[nH]c2cc(-c3ccc(-n4cccc(C)c4=O)cc3Cl)ccc12`, for which the concentration for half-maximal inhibition (IC50) is 16 nM in experiment [1] and over 10000 nM in experiment [4]. Besides, the values for the inhibition of growth at 1 µM in experiment [2] and in experiment [3] were 17.2% and 13.2%, respectively.
In the case of `Cc1cncc(-c2ccc(-c3ccc4c(C(=O)NCC5CC5)n[nH]c4c3)c(Cl)c2)n1`, the concentration for half-maximal inhibition (IC50) in experiment [1] turned out to be 777 nM.
Turning to `Cc1cccn(-c2ccc(-c3ccc4c(C(=O)NCC5CC5)n[nH]c4c3)c(Cl)c2)c1=O`, the IC50 in experiment [1] is 34 nM; in experiment [4] it was over 10000 nM. The inhibition of growth at 1 µM was determined as 10.8% in experiment [2] and 6.87% in experiment [3].
With `Cc1cccn(-c2ccc(-c3ccc4c(C(=O)NCCO)n[nH]c4c3)c(Cl)c2)c1=O`, the half-inhibitory concentration (IC50) in experiment [1] was determined as 66 nM. The inhibition of growth at 1 µM came to 19.2% in experiment [2] and 17.4% in experiment [3].
For the compound `COCCNC(=O)c1n[nH]c2cc(-c3ccc(-n4cccc(C)c4=O)cc3Cl)ccc12`, the half-inhibitory concentration (IC50) in experiment [1] came to 71 nM. The results for the inhibition of growth at 1 µM in experiment [2] and in experiment [3] were 10.3% and 3.07%, respectively.
Taken in the same sequence, the figures for `CNC(=O)c1n[nH]c2cc(-c3ccc(-c4cncc(C)n4)cc3Cl)ccc12` were 159 nM, 11.5% and 15.3%.
Regarding `CCNC(=O)c1n[nH]c2cc(-c3ccc(-n4cccc(C)c4=O)cc3Cl)ccc12`, the concentration for half-maximal inhibition (IC50) in experiment [1] is 45 nM; in experiment [4], over 10000 nM; in experiment [6], 90400 nM. The inhibition of growth at 1 µM in experiment [2] turned out to be 9.37%; in experiment [3], 10.2%. Moreover, the Ratio IC50 in experiment [5] was over 200.
For `Cc1cccn(-c2ccc(-c3ccc4c(C(=O)NCC5CCOCC5)n[nH]c4c3)c(Cl)c2)c1=O`, the IC50 in experiment [1] is 42 nM. Also, the inhibition of growth at 1 µM in experiment [2] was found to be 16.2%; in experiment [3], 9.45%.
`Cc1nc(Nc2n[nH]c3c2CN(C(=O)N[C@H](CN(C)C)c2ccccc2)C3(C)C)c2sccc2n1` [PF-03758309]: the inhibition of growth at 1 µM came to 83.2% in experiment [2] and 62.6% in experiment [3]. Further, the IC50 in experiment [6] came to 41100 nM.
Consider `Cc1cccc(-c2ccc(-c3ccc4c(C(=O)NCC5CC5)n[nH]c4c3)c(Cl)c2)n1`, for which the IC50 in experiment [1] turned out to be 229 nM.
As for `Cc1cccn(-c2ccc(-c3ccc4c(C(=O)NC5CCOCC5)n[nH]c4c3)c(Cl)c2)c1=O`, in experiment [1], the IC50 turned out to be 744 nM. The inhibition of growth at 1 µM was determined as 7.91% in experiment [2] and 19.2% in experiment [3].
As for `CNC(=O)c1n[nH]c2cc(-c3ccc(-c4cccc(C)n4)cc3Cl)ccc12`, the IC50 in experiment [1] turned out to be 52 nM. Further, the inhibition of growth at 1 µM turned out to be 7.16% in experiment [2] and 8.12% in experiment [3].
On to `O=C(NCC1CC1)c1n[nH]c2cc(-c3ccc(-n4ccccc4=O)cc3Cl)ccc12`, for which the IC50 in experiment [1] was 590 nM.
Regarding `CNC(=O)c1n[nH]c2cc(-c3ccccc3Cl)ccc12`, the IC50 in experiment [7] and in experiment [1] was 5000 nM each time.
Turning to `Cc1cccn(-c2ccc(-c3ccc4c(C(=O)NC5CCN(C)CC5)n[nH]c4c3)c(Cl)c2)c1=O`, the IC50 in experiment [1] was 143 nM.
`CN[C@@H]1C[C@H]2O[C@@](C)([C@@H]1OC)n1c3ccccc3c3c4c(c5c6ccccc6n2c5c31)C(=O)NC4` had a half-inhibitory concentration (IC50) in experiment [6] of 90400 nM.
With `CNC(=O)c1n[nH]c2cc(-c3ccc(-n4ccccc4=O)cc3Cl)ccc12`, the 50% inhibitory concentration (IC50) in experiment [1] was determined as 330 nM.
Regarding `Cc1cccn(-c2ccc(-c3ccc4c(C(=O)NCCc5ccncc5)n[nH]c4c3)c(Cl)c2)c1=O`, the half-inhibitory concentration (IC50) in experiment [1] is 21 nM. Also, the figures for the inhibition of growth at 1 µM in experiment [2] and in experiment [3] were 15.3% and 8.42%, respectively.
As to `Cc1cccn(-c2ccc(-c3ccc4c(C(=O)N5CCCC5)n[nH]c4c3)c(Cl)c2)c1=O`, the IC50 in experiment [1] is over 10000 nM.

Broadly, the IC50 is the concentration that gives 50% inhibition.
